From ChEMBL document CHEMBL3124771, “Design, synthesis and antitubercular evaluation of novel series of N-[4-(piperazin-1-yl)phenyl]cinnamamide derivatives” (Eur J Med Chem, 2014)
≈ marks a conversion by molar mass, not a printed value.

Tests used:
[1] = tested on: Mycobacterium tuberculosis; assay: Antitubercular activity against Mycobacterium tuberculosis H37Rv after 7 days by resazurin microtitre assay; assay type: functional; conditions: 168 h
In short: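 M. tb H37Rv in Middlebrook 7H9 broth; compounds dissolved in DMSO (2 mg/ml stock), serially diluted in 96-well plate to 1.56–50 μg/ml, 100 μl cell suspension per well. After 7 days, 0.02% w/v resazurin added, incubated 1 more day; MIC = lowest concentration preventing blue-to-pink colour change (>90% inhibition), read visually. Isoniazid reference.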

Vero = assay: Cytotoxicity against African green monkey Vero cells after 72 hrs by MTT assay; assay type: cell-based; conditions: Chlorocebus sabaeus
In short: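 Vero cells subcultured, then exposed to compound at 125, 62.5 and 31.25 μg/ml for 72 h. MTT added for a further 4 h; formazan dissolved in DMSO. Viability read from tetrazolium-to-formazan conversion and reported as IC50.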

[2] = Selectivity index, ratio of IC50 for African green monkey Vero cells to MIC for Mycobacterium tuberculosis H37Rv; assay type: toxicity, cell-based; conditions: read-out: Selectivity Index
In short: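 SI = Vero IC50 / H37Rv MIC. Vero cytotoxicity by MTT: subcultured cells exposed 72 h to 125, 62.5, 31.25 μg/ml; MTT added 4 h, formazan dissolved in DMSO. MIC by REMA: H37Rv in 7H9 broth, 1.56–50 μg/ml serial dilutions, 7 days then resazurin 1 day, visual colour read.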

Structure (SMILES)	MIC90 [1] [µg/mL]	IC50 (Vero) [µg/mL]	selectivity ratio [2]
O=C(/C=C/c1ccccc1)Nc1ccc(N2CCN(C(=O)c3cc(Cl)cc(Cl)c3)CC2)c(F)c1	12.5 (≈ 25.1 µM)	–	–
O=C(/C=C/c1ccccc1)Nc1ccc(N2CCN(C(=O)c3ccc([N+](=O)[O-])cc3)CC2)cc1	> 50	–	–
O=C(/C=C/c1ccccc1)Nc1ccc(N2CCN(C(=O)c3ccc(F)cc3)CC2)c(F)c1	> 50	–	–
O=C(/C=C/c1ccccc1)Nc1ccc(N2CCN(C(=O)c3ccccc3C(F)(F)F)CC2)c(F)c1	3.12 (≈ 6.28 µM)	> 125	> 40
O=C(/C=C/c1ccccc1)Nc1ccc(N2CCN(C(=O)c3ccc([N+](=O)[O-])cc3)CC2)c(F)c1	12.5 (≈ 26.3 µM)	–	–
O=C(/C=C/c1ccc([N+](=O)[O-])cc1)Nc1ccc(N2CCN(C(=O)c3ccc(F)cc3)CC2)cc1	12.5 (≈ 26.3 µM)	> 125	> 10
O=C(/C=C/c1ccc([N+](=O)[O-])cc1)Nc1ccc(N2CCN(C(=O)c3cc(Cl)cc(Cl)c3)CC2)cc1	> 50	–	–
O=C(/C=C/c1ccc([N+](=O)[O-])cc1)Nc1ccc(N2CCN(C(=O)c3ccccc3C(F)(F)F)CC2)cc1	> 50	–	–
O=C(/C=C/c1ccc([N+](=O)[O-])cc1)Nc1ccc(N2CCN(C(=O)c3ccc([N+](=O)[O-])cc3)CC2)cc1	> 50	–	–
O=C(/C=C/c1ccc([N+](=O)[O-])cc1)Nc1ccc(N2CCN(C(=O)c3ccc(F)cc3)CC2)c(F)c1	12.5 (≈ 25.4 µM)	–	–
O=C(/C=C/c1ccc([N+](=O)[O-])cc1)Nc1ccc(N2CCN(C(=O)c3cc(Cl)cc(Cl)c3)CC2)c(F)c1	12.5 (≈ 23 µM)	–	–
O=C(/C=C/c1ccc([N+](=O)[O-])cc1)Nc1ccc(N2CCN(C(=O)c3ccccc3C(F)(F)F)CC2)c(F)c1	> 50	–	–
O=C(/C=C/c1ccc([N+](=O)[O-])cc1)Nc1ccc(N2CCN(C(=O)c3ccc([N+](=O)[O-])cc3)CC2)c(F)c1	> 50	–	–
O=C(/C=C/c1ccccc1)Nc1ccc(N2CCN(C(=O)c3ccncc3)CC2)cc1	50 (≈ 121 µM)	–	–
O=C(/C=C/c1ccccc1)Nc1ccc(N2CCN(C(=O)c3ccncc3)CC2)c(F)c1	> 50	–	–
O=C(/C=C/c1ccc([N+](=O)[O-])cc1)Nc1ccc(N2CCN(C(=O)c3ccncc3)CC2)cc1	> 50	–	–
O=C(/C=C/c1ccc([N+](=O)[O-])cc1)Nc1ccc(N2CCN(C(=O)c3ccncc3)CC2)c(F)c1	12.5 (≈ 26.3 µM)	> 125	> 10
CCN1CCN(c2ccc(NC(=O)/C=C/c3ccc([N+](=O)[O-])cc3)cc2)CC1	12.5 (≈ 32.9 µM)	–	–
O=C(/C=C/c1ccc([N+](=O)[O-])cc1)Nc1ccc(N2CCN(c3ccccn3)CC2)cc1	> 50	–	–
CC(C)(C)OC(=O)N1CCN(c2ccc(NC(=O)/C=C/c3ccc([N+](=O)[O-])cc3)cc2)CC1	12.5 (≈ 27.6 µM)	–	–
CN1CCN(c2ccc(NC(=O)/C=C/c3ccc([N+](=O)[O-])cc3)cc2F)CC1	25 (≈ 65 µM)	–	–
CCN1CCN(c2ccc(NC(=O)/C=C/c3ccc([N+](=O)[O-])cc3)cc2F)CC1	> 50	–	–
O=C(/C=C/c1ccc([N+](=O)[O-])cc1)Nc1ccc(N2CCN(c3ccccn3)CC2)c(F)c1	> 50	–	–
CC(C)(C)OC(=O)N1CCN(c2ccc(NC(=O)/C=C/c3ccc([N+](=O)[O-])cc3)cc2F)CC1	50 (≈ 106 µM)	–	–
O=C(/C=C/c1ccccc1)Nc1ccc(N2CCNCC2)cc1	12.5 (≈ 40.7 µM)	–	–
O=C(/C=C/c1ccccc1)Nc1ccc(N2CCNCC2)c(F)c1	25 (≈ 76.8 µM)	–	–
O=C(/C=C/c1ccc([N+](=O)[O-])cc1)Nc1ccc(N2CCNCC2)cc1	50 (≈ 142 µM)	–	–

Structure (SMILES)	MIC90 [1] [µg/mL]	IC50 (Vero) [µg/mL]	selectivity ratio [2]
O=C(/C=C/c1ccc([N+](=O)[O-])cc1)Nc1ccc(N2CCNCC2)c(F)c1	12.5 (≈ 33.7 µM)	–	–
COC(=O)N1CCN(c2ccc(NC(=O)/C=C/c3ccccc3)cc2)CC1	> 50	–	–
CCOC(=O)N1CCN(c2ccc(NC(=O)/C=C/c3ccccc3)cc2)CC1	> 50	–	–
O=C(/C=C/c1ccccc1)Nc1ccc(N2CCN(C(=O)Oc3ccccc3)CC2)cc1	> 50	–	–
COC(=O)N1CCN(c2ccc(NC(=O)/C=C/c3ccccc3)cc2F)CC1	> 50	–	–
CCOC(=O)N1CCN(c2ccc(NC(=O)/C=C/c3ccccc3)cc2F)CC1	> 50	–	–
O=C(/C=C/c1ccccc1)Nc1ccc(N2CCN(C(=O)Oc3ccccc3)CC2)c(F)c1	> 50	–	–
COC(=O)N1CCN(c2ccc(NC(=O)/C=C/c3ccc([N+](=O)[O-])cc3)cc2)CC1	> 50	–	–
CCOC(=O)N1CCN(c2ccc(NC(=O)/C=C/c3ccc([N+](=O)[O-])cc3)cc2)CC1	> 50	–	–
O=C(/C=C/c1ccc([N+](=O)[O-])cc1)Nc1ccc(N2CCN(C(=O)Oc3ccccc3)CC2)cc1	> 50	–	–
COC(=O)N1CCN(c2ccc(NC(=O)/C=C/c3ccc([N+](=O)[O-])cc3)cc2F)CC1	> 50	–	–
CCOC(=O)N1CCN(c2ccc(NC(=O)/C=C/c3ccc([N+](=O)[O-])cc3)cc2F)CC1	> 50	–	–
O=C(/C=C/c1ccc([N+](=O)[O-])cc1)Nc1ccc(N2CCN(C(=O)Oc3ccccc3)CC2)c(F)c1	> 50	–	–
O=C(/C=C/c1ccccc1)Nc1ccc(N2CCN(C(=O)c3ccc(F)cc3)CC2)cc1	25 (≈ 58.2 µM)	–	–
O=C(/C=C/c1ccccc1)Nc1ccc(N2CCN(C(=O)c3cc(Cl)cc(Cl)c3)CC2)cc1	> 50	–	–
O=C(/C=C/c1ccccc1)Nc1ccc(N2CCN(C(=O)c3ccccc3C(F)(F)F)CC2)cc1	50 (≈ 104 µM)	–	–
CN1CCN(c2ccc(NC(=O)/C=C/c3ccccc3)cc2)CC1	6.25 (≈ 19.4 µM)	> 125	> 10
CCN1CCN(c2ccc(NC(=O)/C=C/c3ccccc3)cc2)CC1	12.5 (≈ 37.3 µM)	–	–
O=C(/C=C/c1ccccc1)Nc1ccc(N2CCN(c3ccccn3)CC2)cc1	> 50	–	–
CC(C)(C)OC(=O)N1CCN(c2ccc(NC(=O)/C=C/c3ccccc3)cc2)CC1	12.5 (≈ 30.7 µM)	–	–
CN1CCN(c2ccc(NC(=O)/C=C/c3ccccc3)cc2F)CC1	25 (≈ 73.7 µM)	–	–
CCN1CCN(c2ccc(NC(=O)/C=C/c3ccccc3)cc2F)CC1	12.5 (≈ 35.4 µM)	> 125	> 10
O=C(/C=C/c1ccccc1)Nc1ccc(N2CCN(c3ccccn3)CC2)c(F)c1	> 50	–	–
CC(C)(C)OC(=O)N1CCN(c2ccc(NC(=O)/C=C/c3ccccc3)cc2F)CC1	50 (≈ 118 µM)	–	–
CN1CCN(c2ccc(NC(=O)/C=C/c3ccc([N+](=O)[O-])cc3)cc2)CC1	12.5 (≈ 34.1 µM)	–	–
NNC(=O)c1ccncc1 [ISONIAZID]	0.39 (≈ 2.84 µM)	–	–
